Assay [1] concerns Mus musculus. In words: Antiinflammatory activity in ovalbumin-sensitized and challenged BALB/c mouse model assessed as attenuation of methacholine-induced increase in central airways responsiveness at 85 ug/g administered via nebulization 24 hrs after ovalbumin challenge measured after 15 mins. In kind it is functional, organism-based. The gist of the method:
(§1)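 Mice OVA-sensitized, then nebulized 6% OVA in PBS (or PBS alone) 25 min/day on days 14–20. Day 21, 24 h after last challenge: ketamine 50 mg/kg plus xylazine 10 mg/kg, intubated, ventilator-based resistance measured. Baseline resistance re-measured 15 min after drug. Then nebulized methacholine (0–100 mg/mL in PBS) dose-response via ventilator circuit. Maximum R and RN read; means ± SE, n = 12/group.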

Assay [2] addresses T1, Arginase-1 (Homo sapiens, UniProt P05089).
T1 sequence (P05089 whole entry): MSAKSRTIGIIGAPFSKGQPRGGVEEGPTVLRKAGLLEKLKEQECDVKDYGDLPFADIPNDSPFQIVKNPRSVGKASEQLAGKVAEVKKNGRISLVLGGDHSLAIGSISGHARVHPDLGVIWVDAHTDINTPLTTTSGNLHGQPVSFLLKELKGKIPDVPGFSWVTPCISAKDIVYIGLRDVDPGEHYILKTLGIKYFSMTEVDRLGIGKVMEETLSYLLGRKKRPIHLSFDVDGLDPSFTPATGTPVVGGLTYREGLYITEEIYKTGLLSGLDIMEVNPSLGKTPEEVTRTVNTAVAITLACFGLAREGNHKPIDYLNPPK
In words: Inhibition of human recombinant full length arginase 1 expressed in Escherichia coli BL21(DE3) by fixed point assay.

Assay [3] addresses T1, Arginase-1. Description: Inhibition of human recombinant full length arginase 1 expressed in Escherichia coli BL21(DE3) by surface plasmon resonance assay. A general note: In SPR one partner is held on a chip, and binding of the other changes the refractive index at the surface.
The target in the next assay is Nitric oxide synthase 1 (Rattus norvegicus, UniProt P29476). In words: Inhibition rat recombinant nNOS.
In assay [4] the test system is Mus musculus. Description: Antiinflammatory activity in ovalbumin-sensitized and challenged BALB/c mouse model assessed as attenuation of methacholine-induced maximum total lung resistance at 85 ug/g administered via nebulization 24 hrs after ovalbumin challenge measured after 15 mins. The class given is functional, organism-based. The gist of the method: as §1
Assay [5] deals with T2, Nitric oxide synthase, inducible (Mus musculus, UniProt P29477).
T2 sequence (P29477 whole entry): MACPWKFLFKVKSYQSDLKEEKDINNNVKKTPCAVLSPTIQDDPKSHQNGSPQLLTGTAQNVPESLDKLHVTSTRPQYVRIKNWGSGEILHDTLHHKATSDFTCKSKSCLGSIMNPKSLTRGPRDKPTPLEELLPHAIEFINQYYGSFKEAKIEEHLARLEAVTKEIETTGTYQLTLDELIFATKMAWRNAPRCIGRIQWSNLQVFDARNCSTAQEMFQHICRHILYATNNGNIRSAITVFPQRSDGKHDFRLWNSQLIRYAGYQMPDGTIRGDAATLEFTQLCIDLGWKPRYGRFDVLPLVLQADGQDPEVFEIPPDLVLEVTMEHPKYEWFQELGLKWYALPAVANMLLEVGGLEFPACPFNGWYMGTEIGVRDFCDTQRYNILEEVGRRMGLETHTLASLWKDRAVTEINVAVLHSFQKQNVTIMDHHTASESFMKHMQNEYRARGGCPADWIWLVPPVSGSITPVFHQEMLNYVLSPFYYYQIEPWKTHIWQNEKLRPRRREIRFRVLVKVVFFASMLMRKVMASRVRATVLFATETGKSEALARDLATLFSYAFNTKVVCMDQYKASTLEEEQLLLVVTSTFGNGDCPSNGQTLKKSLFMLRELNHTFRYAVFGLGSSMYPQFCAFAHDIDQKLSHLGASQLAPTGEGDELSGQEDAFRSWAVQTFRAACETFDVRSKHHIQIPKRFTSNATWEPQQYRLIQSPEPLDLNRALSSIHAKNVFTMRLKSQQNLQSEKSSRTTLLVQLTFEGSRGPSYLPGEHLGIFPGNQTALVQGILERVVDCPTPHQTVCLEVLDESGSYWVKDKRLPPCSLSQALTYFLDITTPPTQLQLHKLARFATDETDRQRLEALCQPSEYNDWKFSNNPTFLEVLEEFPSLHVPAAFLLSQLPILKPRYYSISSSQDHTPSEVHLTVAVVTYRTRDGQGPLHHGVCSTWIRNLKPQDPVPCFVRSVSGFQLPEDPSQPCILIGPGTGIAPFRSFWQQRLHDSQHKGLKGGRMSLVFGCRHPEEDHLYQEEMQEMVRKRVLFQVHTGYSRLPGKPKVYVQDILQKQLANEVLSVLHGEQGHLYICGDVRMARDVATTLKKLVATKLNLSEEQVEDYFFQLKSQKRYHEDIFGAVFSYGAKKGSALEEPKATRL
Description: Inhibition of mouse recombinant iNOS.

Structures are written as SMILES. Activity calls are given as the source filed them. No cut-off for these calls is given here.

Chain of Nitric oxide synthase 1 (P29476 whole entry): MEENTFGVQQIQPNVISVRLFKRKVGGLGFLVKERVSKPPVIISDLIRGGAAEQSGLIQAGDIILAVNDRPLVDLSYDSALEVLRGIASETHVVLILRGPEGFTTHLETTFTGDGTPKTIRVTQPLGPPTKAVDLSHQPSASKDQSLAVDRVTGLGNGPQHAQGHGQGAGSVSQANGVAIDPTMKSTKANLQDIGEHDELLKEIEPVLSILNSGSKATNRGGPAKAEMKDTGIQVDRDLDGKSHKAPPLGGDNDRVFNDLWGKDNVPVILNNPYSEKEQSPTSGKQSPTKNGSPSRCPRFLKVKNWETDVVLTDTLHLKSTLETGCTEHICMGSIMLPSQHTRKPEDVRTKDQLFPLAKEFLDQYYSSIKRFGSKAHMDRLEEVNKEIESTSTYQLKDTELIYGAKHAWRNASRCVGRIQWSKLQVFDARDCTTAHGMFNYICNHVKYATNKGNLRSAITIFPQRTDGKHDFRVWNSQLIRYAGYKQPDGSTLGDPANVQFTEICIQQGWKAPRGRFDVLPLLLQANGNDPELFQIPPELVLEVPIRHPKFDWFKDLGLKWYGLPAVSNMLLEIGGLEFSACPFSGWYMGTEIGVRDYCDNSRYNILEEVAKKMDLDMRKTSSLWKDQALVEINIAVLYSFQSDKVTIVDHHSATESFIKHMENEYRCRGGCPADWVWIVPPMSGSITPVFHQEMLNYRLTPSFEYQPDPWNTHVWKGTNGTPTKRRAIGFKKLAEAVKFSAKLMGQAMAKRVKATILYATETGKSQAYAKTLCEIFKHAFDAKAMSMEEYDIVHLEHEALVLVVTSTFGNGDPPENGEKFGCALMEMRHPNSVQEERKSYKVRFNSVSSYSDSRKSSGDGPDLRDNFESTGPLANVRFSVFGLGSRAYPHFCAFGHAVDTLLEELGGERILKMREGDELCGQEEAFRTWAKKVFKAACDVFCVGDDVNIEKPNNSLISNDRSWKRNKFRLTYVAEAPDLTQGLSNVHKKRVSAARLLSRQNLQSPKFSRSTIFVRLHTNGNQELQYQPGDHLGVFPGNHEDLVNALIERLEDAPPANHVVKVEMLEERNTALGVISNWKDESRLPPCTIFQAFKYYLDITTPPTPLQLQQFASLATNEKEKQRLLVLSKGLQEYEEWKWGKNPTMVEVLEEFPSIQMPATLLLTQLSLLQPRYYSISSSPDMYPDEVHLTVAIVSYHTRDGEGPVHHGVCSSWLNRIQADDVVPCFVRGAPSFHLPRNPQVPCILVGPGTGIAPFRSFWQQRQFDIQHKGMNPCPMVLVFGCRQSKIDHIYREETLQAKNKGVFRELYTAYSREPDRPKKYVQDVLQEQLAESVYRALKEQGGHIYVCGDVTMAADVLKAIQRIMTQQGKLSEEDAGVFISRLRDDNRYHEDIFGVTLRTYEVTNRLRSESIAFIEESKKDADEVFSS

For orientation: Ki means the equilibrium dissociation constant of an inhibitor or competing ligand from its target. What is called Kd is the constant that tells how readily two partners part at equilibrium. As a reminder, the IC50 is the point on the concentration scale where inhibition reaches its midpoint. Take `Nc1nccn1CCC[C@H](N)C(=O)O`: the inhibition entry with Mus musculus [1] and in the assay on Mus musculus [4] was “Active” each time. In addition, at Arginase-1 [2], the Ki is 4 µM. For the same molecule, at Arginase-1 [3], the Kd was 2 µM. The IC50 on Nitric oxide synthase 1 amounted to 135 µM; in assay [5] it was 480 µM.
As to `Nc1ncc[nH]1`, the Ki on Arginase-1 [2] turned out to be 3600 µM.
On the same count and under the same terms, then `N[C@@H](CCCNc1ncc[nH]1)C(=O)O`, with 500 µM.

(Values after ChEMBL document CHEMBL1157817, “2-aminoimidazole amino acids as inhibitors of the binuclear manganese metalloenzyme human arginase I” (J Med Chem, 2010).)
